Screening data: PubChem, several laboratories
Sampled rows, rich in hits. Any-hit rate of the full collection: about 1.5%.
VLA-4 inh: inhibition in human VLA-4 binding assay, primary screen, VLA-4 allosteric modulator project, MLPCN library, flow cytometry, VLA-4 expressing cells; Integrin alpha-4 (Homo sapiens), P13612; ligand binding flow cytometry; inhibition, % (about 7 µM as worked out from the volumes in the protocol); 330,000 compounds, 0.2% hits; in the data active = inhibition above about 50%
Target sequence (P13612 whole entry, looked up): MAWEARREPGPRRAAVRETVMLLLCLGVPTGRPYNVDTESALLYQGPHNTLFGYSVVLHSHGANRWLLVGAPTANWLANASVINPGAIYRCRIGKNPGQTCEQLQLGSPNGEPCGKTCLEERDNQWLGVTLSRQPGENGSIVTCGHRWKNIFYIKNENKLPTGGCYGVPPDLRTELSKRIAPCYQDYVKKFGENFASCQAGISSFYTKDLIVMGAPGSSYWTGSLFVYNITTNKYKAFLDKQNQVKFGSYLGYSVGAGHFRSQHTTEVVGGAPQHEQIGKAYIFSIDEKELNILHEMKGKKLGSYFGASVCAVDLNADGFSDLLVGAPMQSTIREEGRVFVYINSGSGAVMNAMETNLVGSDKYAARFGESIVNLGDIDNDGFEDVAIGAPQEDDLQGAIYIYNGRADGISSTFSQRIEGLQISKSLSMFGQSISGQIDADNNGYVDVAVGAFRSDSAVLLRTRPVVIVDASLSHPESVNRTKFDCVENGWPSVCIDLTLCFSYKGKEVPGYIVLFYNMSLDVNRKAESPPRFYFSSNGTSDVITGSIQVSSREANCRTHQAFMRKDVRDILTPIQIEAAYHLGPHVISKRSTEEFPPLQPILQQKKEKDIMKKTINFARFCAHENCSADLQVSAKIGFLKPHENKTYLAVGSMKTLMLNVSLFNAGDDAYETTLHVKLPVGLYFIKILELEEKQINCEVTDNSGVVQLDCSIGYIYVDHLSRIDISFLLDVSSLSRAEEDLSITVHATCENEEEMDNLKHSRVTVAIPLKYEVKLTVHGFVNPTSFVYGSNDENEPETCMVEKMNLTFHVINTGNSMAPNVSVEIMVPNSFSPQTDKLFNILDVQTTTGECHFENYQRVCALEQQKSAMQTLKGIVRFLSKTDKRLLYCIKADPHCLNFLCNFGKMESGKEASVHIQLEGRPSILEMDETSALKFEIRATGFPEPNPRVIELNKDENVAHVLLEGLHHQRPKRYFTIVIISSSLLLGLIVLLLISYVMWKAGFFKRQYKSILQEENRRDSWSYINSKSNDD
CHT PAM: CHT positive allosteric modulators, primary screen, cell-based, membrane potential dye, choline EC20 | CHT-expressing cells; stronger effect = higher value; LV-AA mutant CHT in HEK293 cells | B-score at 10 µM | 310,000 compounds, 0.49% hits | AID 488977, 2010;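 active = initial fluorescence not abnormally high and integrated response B-score, plate-corrected, over 3 SD above library mean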
T cell HTS: modulators of CD8 T cell-vesicle binding, primary screen, mouse 2C CD8+ T cells, flow cytometry | 2C CD8+ T cell-vesicle binding; stronger effect = lower value | response (vesicle binding), % at 7 µM | 330,000 compounds, 0.068% hits | AID 2052, 2009;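 active = response, share of CD8 T cells binding vesicles, and their 90th percentile fluorescence all below set limits, cut at about 80% in these data, passing the limit was not always enough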;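 also: values below 100% mean blocked vesicle binding to the CD8+ T cells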
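Also added: QL9-peptide-loaded Drosophila micro-vesicles bearing Ld, ICAM-1 and B7-1; Test system: purified 2C TCR transgenic mouse naive CD8+ T cells; Measured by: cytometric PE anti-B7-1 and Alexa647 anti-CD8 signals after 1% paraformaldehyde fixation; Timing: binding step 1.5 h, 37 °C, antibody labelling 20 min, ice.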
CHT inh: inhibitors of human choline transporter CHT; High affinity choline transporter 1 (Homo sapiens), Q9GZV3; CHT-expressing cells, membrane potential dye, choline response; stronger effect = lower value; B-score at 10 µM; 310,000 compounds, 0.86% hits;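 active = B-score over 3 SD under the library average, and starting fluorescence ratio not unusually high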;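 also: choline stimulus applied at its EC90 after an EC20 pre-addition; B-score computed on integrated fluorescence ratio after choline addition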
CHT block conf: CHT inhibitors, confirmation, cell-based, membrane potential dye, duplicate | shares compounds with CHT inh | CHT activity remaining % of control (stronger effect = lower value), % at 10 µM | CHT-expressing cells, choline membrane potential dye; LV-to-AA substituted CHT, HEK293 cells | 2,400 compounds, 70% hits;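 active = choline transporter activity left, mean of duplicates at 10 µM, below buffer-only control mean minus 3 SD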;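 also: depolarization triggered by choline at its EC90 following an EC20 pre-addition; 0% = hemicholinium-3 full block and 100% = buffer-only control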
HEK293 MPD ctr: membrane potential effects in parental HEK293, counter-screen for CHT inhibitor project, cell-based, membrane potential dye. shares compounds with CHT inh. choline response; active = decrease or increase beyond buffer ±3SD. membrane potential ratio readout (active if shifted either direction beyond buffer ±3SD; no single direction) at 10 µM. 2,400 compounds, 4% hits. AID 493222, 2011;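 also: parental cells lack the transporter so any hit is non-specific; ratio is peak minus trough fluorescence over baseline after EC90 choline challenge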
Active calls of the source: *; i = inactive; · = no result shown.

SMILES | VLA-4 inh | CHT PAM | T cell HTS | CHT inh | CHT block conf | HEK293 MPD ctr
Cc1nc(/N=C(\N)NC(=O)c2ccccc2)nc2ccccc12 | · | i | 348 | i | · | ·
O=C(C1=C[C@@H](c2ccccc2)C[C@@H](OCCCCO)O1)N1CCOCC1 | -3 | i | 650 | -10* | i | i
O=S(=O)(c1ccc(F)cc1)N1CCC2(CC1)OCCN2S(=O)(=O)c1cccs1 | 6 | i | 281 | i | · | ·
Cc1cc(=O)[nH]c(SCCOc2ccc(OC(C)C)cc2)n1 | 30 | i | 312 | -5* | i | i
COc1ccc(C(=O)C[n+]2cccc(Br)c2)cc1 | -2 | i | 460 | -19* | -0.1%* | i
C/C(=N\N=C(N)N)c1ccc(Cl)cc1Cl | 4 | i | 363 | -7.5* | 16%* | i
CCCCn1c(SCC(=O)N2CCN(c3ccccc3)CC2)nc2ccsc2c1=O | -16 | i | 220 | -5.7* | i | i
C/C(=N\OCC(=O)Nc1ccccc1C(=O)O)c1cccs1 | 20 | i | 417 | -6.2* | 44%* | i
CCCNc1nc2c(c(=O)n(C)c(=O)n2C)n1CCC(C)C | 17 | i | 286 | -6.9* | 46%* | i
CCn1cc(CNC(=O)c2cc(COc3ccc(F)cc3F)on2)cn1 | 1 | i | 204 | i | 69%* | i
C=CCNC(=O)NC(=O)Cn1c(=O)c2c(ncn2CC)n(Cc2ccccc2)c1=O | 6 | i | 198 | i | · | ·
Cn1nnnc1SCC(=O)Nc1cc(S(=O)(=O)N2CCCCC2)ccc1Cl | -18 | · | 280 | · | · | ·
CC1CCC(NC(=O)c2nn(C)c3c2CSc2ccccc2-3)CC1 (centres undefined) | 6 | i | 209 | i | · | ·
Cc1cc(S(=O)(=O)NCc2ccncc2)c(C)cc1Br | 8 | i | 351 | -5* | 67%* | i
C[n+]1ccccc1COc1ccc(C(C)(C)C)cc1 | -12 | i | 236 | -7.3* | 34%* | i
Cc1cccc(C(=O)NNC2=C(C(=O)C(F)(F)F)CCC2)c1O | 3 | i | 259 | -7.9* | 37%* | i
NC(=O)COC(=O)c1ccc(Cl)c(S(=O)(=O)N2CCN(c3ccc(F)cc3)CC2)c1 | 9 | i | 870 | -7.1* | 59%* | i
COc1ccc(-c2nc3ccc(C(=O)NCCCN4CCOCC4)cc3nc2-c2ccc(OC)cc2)cc1 | 11 | i | 276 | -5.1* | 53%* | i
CCCc1ccc2oc(C(=O)N3CCC(C(N)=O)(N4CCCCC4)CC3)c(C)c2c1 | -1 | i | 105 | i | · | ·
Cc1occc1C(=O)NNC(=O)Nc1ccc([N+](=O)[O-])cc1 | 1 | i | i | i | · | ·
O=C(C[n+]1cccc(Br)c1)c1ccccc1 | -5 | i | 146 | -6* | 18%* | i
COC(=O)c1ccc(CSc2nc3ccccc3c(=O)n2-c2ccc(OC)c(OC)c2)o1 | 5 | i | 177 | i | · | ·
COc1ccc(CNC(=O)COC(=O)CC2CCCC2)cc1 | 5 | i | 563 | -5.4* | i | i
CCn1c(=O)cc(OCC(=O)NCCCN2CCC(C)CC2)c2ccccc21 | 11 | i | 310 | i | · | ·
Cc1c(NC(=O)C(C)OC(=O)/C=C/c2ccc(OC(F)F)cc2)c(=O)n(-c2ccccc2)n1C (centres undefined) | 2 | i | 410 | i | · | ·
SMILES | VLA-4 inh | CHT PAM | T cell HTS | CHT inh | CHT block conf | HEK293 MPD ctr
Cc1cccc(N2CCN(C(=O)C3CCN(c4ncnc5c4nc4n5CCCCC4)CC3)CC2C)c1 (centres undefined) | 16 | i | 296 | -5* | 43%* | i
CC(C)(C)NCC(O)c1cc(O)cc(O)c1 (centres undefined) | -3 | i | 560 | -5.9* | 45%* | i
Cc1nn(S(=O)(=O)c2ccccc2)c(C)c1S(=O)(=O)N1CCOCC1 | 0 | i | 208 | i | · | ·
Cc1ccccc1C(=O)NC1CCN(CC(=O)NCc2ccccc2)CC1 | -1 | i | 226 | i | · | ·
CCCCn1c(=O)n(Cc2cccc(F)c2)c(=O)c2c1ncn2Cc1ccco1 | -2 | i | 216 | -12* | 53%* | i
c1ccc(-c2csc(NC3=NCCCCC3)n2)cc1 | -2 | i | 342 | -7.1* | i | i
COc1ccccc1-c1coc2cc(O)cc(O)c2c1=O | -2 | i | 266 | -5.9* | 65%* | i
NC(=O)CC(NC(=O)c1ccccc1)c1ccc(NCCN2CCCCC2)c([N+](=O)[O-])c1 (centres undefined) | -5 | i | 913 | i | · | ·
CC(C)=CCc1c(O)cc2oc3c(CC=C(C)C)c(O)c(O)c(CC=C(C)C)c3c(=O)c2c1O | 15 | i | 200 | -6.5* | i | i
O=C(NC(=S)N1CCN(c2ccccn2)CC1)c1ccccc1 | 11 | i | 416 | -8.2* | i | i
CCN(CC)C(=O)N1CCN(S(=O)(=O)c2ccc(C)cc2)CC1 | -5 | i | · | i | · | ·
Nc1ncnc2c1ncn2[C@@H]1O[C@H](CO)[C@@H](O)[C@H]1O | 1 | i | 407 | -6* | 30%* | i
COc1cccc(CNS(=O)(=O)c2ccc3c(c2)CC(C)N3C(=O)C2CC2)c1 (centres undefined) | -1 | i | 280 | i | · | ·
CC(Oc1ccccc1)C(=O)Nc1ccc(S(=O)(=O)Nc2nccs2)cc1 (centres undefined) | -7 | i | 458 | i | · | ·
COc1ccc([N+](=O)[O-])cc1NC(=O)c1cn(-c2ccc(C)c(C)c2)c(=O)c2ccccc12 | 26 | i | 217 | i | · | ·
Fc1ccc(-c2csc(/C=C/c3ccc4c(c3)OCO4)n2)cc1 | 49 | i | 474 | i | · | ·
Fc1ccccc1C1c2[nH]c3ccccc3c2CCN1Cc1cccn1-c1ncccn1 (centres undefined) | 1 | i | 281 | i | · | ·
CCC(=O)N(Cc1ccco1)c1nc(C(=O)Nc2ccc(Cl)cc2)c(C)s1 | -20 | i | 294 | i | · | ·
Clc1c(-c2nnc3n2CCCCC3)sc2ccccc12 | -8 | i | 120 | -5.3* | 36%* | -8.5*
COc1cccc(/C=N/NC(=O)c2ccccc2)c1OS(=O)(=O)c1ccccc1 | 12 | i | 238 | i | · | ·
CCc1ccc(CNC(=O)C2CC(=O)N(C3CCCC3)C2)cc1 (centres undefined) | 4 | i | 261 | i | · | ·
